Reference: ChEMBL document CHEMBL3822407, “Design, synthesis and antiproliferative activity of novel 5-nitropyrimidine-2,4-diamine derivatives bearing alkyl acetate moiety” (Eur J Med Chem, 2016)
≈ marks a conversion by molar mass, not a printed value.

Key:
A549 = assay: Antiproliferative activity against human A549 cells after 48 hrs by MTT assay; type: functional, cell-based; details: A549, 48 h
Procedure, shortened: (§1)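 Cells kept in DMEM with 10% FBS and plated at 5 × 10³ per well, then allowed 24 h to attach at 37 °C. Compounds were dissolved as 20 mM DMSO stocks, diluted in medium to a range of concentrations, and applied for 48 h at 37 °C under 5% CO2, with 0.1% DMSO as control. MTT was added for 4 h, formazan dissolved in DMSO, and A570 read. IC50 is the mean of three independent experiments run in quadruplicate.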

HepG2 [1] = assay: Antiproliferative activity against human HepG2 cells after 48 hrs by MTT assay; type: functional, cell-based; details: HepG2, 48 h; procedure, shortened: as §1
MDA-MB-231 = assay: Antiproliferative activity against human MDA-MB-231 cells after 48 hrs by MTT assay; type: functional, cell-based; details: MDA-MB-231, 48 h; procedure, shortened: as §1
MCF7 = assay: Antiproliferative activity against human MCF7 cells after 48 hrs by MTT assay; type: functional, cell-based; details: MCF7, 48 h; procedure, shortened: as §1
HepG2 [2] = assay: Cell cycle arrest in human HepG2 cells assessed as accumulation at subG1 phase at 10 uM after 48 hrs by propidium iodide staining based flow cytometry (reference value: 2.09%); type: functional
Procedure, shortened: (§2)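 HepG2 cells grown to about 70% confluence and exposed to […] of compound for 48 h. Cells were then trypsinized, washed in PBS and fixed overnight in ice-cold 70% ethanol. They were treated with RNase (50, final) at 37 °C for 30 min, stained with propidium iodide (50, final), and phase distribution was measured by flow cytometry.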

HepG2 [3] = assay: Cell cycle arrest in human HepG2 cells assessed as accumulation at G2/M phase at 1 uM after 48 hrs by propidium iodide staining based flow cytometry (reference value: 21.54%); type: functional; procedure, shortened: as §2
HepG2 [4] = assay: Cell cycle arrest in human HepG2 cells assessed as accumulation at subG1 phase at 20 uM after 48 hrs by propidium iodide staining based flow cytometry (reference value: 2.09%); type: functional; procedure, shortened: as §2
HepG2 [5] = assay: Cell cycle arrest in human HepG2 cells assessed as accumulation at G0/G1 phase at 20 uM after 48 hrs by propidium iodide staining based flow cytometry (reference value: 44.28%); type: functional; procedure, shortened: as §2
HepG2 [6] = assay: Cell cycle arrest in human HepG2 cells assessed as accumulation at G0/G1 phase at 1 uM after 48 hrs by propidium iodide staining based flow cytometry (reference value: 44.28%); type: functional; procedure, shortened: as §2
HepG2 [7] = assay: Cell cycle arrest in human HepG2 cells assessed as accumulation at G0/G1 phase at 10 uM after 48 hrs by propidium iodide staining based flow cytometry (reference value: 44.28%); type: functional; procedure, shortened: as §2
HepG2 [8] = assay: Cell cycle arrest in human HepG2 cells assessed as accumulation at subG1 phase at 5 uM after 48 hrs by propidium iodide staining based flow cytometry (reference value: 2.09%); type: functional; procedure, shortened: as §2
[9] = Solubility in water at pH 6.4; type: physicochemical
HepG2 [10] = assay: Cell cycle arrest in human HepG2 cells assessed as accumulation at S phase at 20 uM after 48 hrs by propidium iodide staining based flow cytometry (reference value: 28.95%); type: functional; procedure, shortened: as §2
HepG2 [11] = assay: Cell cycle arrest in human HepG2 cells assessed as accumulation at S phase at 5 uM after 48 hrs by propidium iodide staining based flow cytometry (reference value: 28.95%); type: functional; procedure, shortened: as §2
HepG2 [12] = assay: Potency index, ratio of fluorouracil IC50 to compound IC50 for human HepG2 cells; type: functional
HepG2 [13] = assay: Cell cycle arrest in human HepG2 cells assessed as accumulation at S phase at 1 uM after 48 hrs by propidium iodide staining based flow cytometry (reference value: 28.95%); type: functional; procedure, shortened: as §2
HepG2 [14] = assay: Cell cycle arrest in human HepG2 cells assessed as accumulation at G2/M phase at 10 uM after 48 hrs by propidium iodide staining based flow cytometry (reference value: 21.54%); type: functional; procedure, shortened: as §2
HepG2 [15] = assay: Cell cycle arrest in human HepG2 cells assessed as accumulation at G2/M phase at 20 uM after 48 hrs by propidium iodide staining based flow cytometry (reference value: 21.54%); type: functional; procedure, shortened: as §2
[16] = Solubility in water at pH 1; type: physicochemical
HepG2 [17] = assay: Cell cycle arrest in human HepG2 cells assessed as accumulation at G0/G1 phase at 5 uM after 48 hrs by propidium iodide staining based flow cytometry (reference value: 44.28%); type: functional; procedure, shortened: as §2
HepG2 [18] = assay: Cell cycle arrest in human HepG2 cells assessed as accumulation at G2/M phase after 48 hrs by propidium iodide staining based flow cytometry; type: functional; procedure, shortened: as §2
HepG2 [19] = assay: Cell cycle arrest in human HepG2 cells assessed as accumulation at G2/M phase at 5 uM after 48 hrs by propidium iodide staining based flow cytometry (reference value: 21.54%); type: functional; procedure, shortened: as §2
HepG2 [20] = assay: Cell cycle arrest in human HepG2 cells assessed as accumulation at subG1 phase at 1 uM after 48 hrs by propidium iodide staining based flow cytometry (reference value: 2.09%); type: functional; procedure, shortened: as §2
HepG2 [21] = assay: Cell cycle arrest in human HepG2 cells assessed as accumulation at S phase at 10 uM after 48 hrs by propidium iodide staining based flow cytometry (reference value: 28.95%); type: functional; procedure, shortened: as §2

Compound	IC50 (A549) [µM]	IC50 (HepG2 [1]) [µM]	IC50 (MDA-MB-231) [µM]	IC50 (MCF7) [µM]	other results
COC(=O)CN(C)c1nc(Nc2ccccc2)ncc1[N+](=O)[O-]	> 100	> 100	> 100	> 100	–
CCOC(=O)CNc1nc(Nc2ccccc2)ncc1[N+](=O)[O-]	> 100	> 100	54.3	> 100	–
COC(=O)CN(C)c1nc(Nc2cc(OC)c(OC)c(OC)c2)ncc1[N+](=O)[O-]	> 100	26.2	25.9	42	–
CCOC(=O)CNc1ncc([N+](=O)[O-])c(N(CC(=O)OCC)Cc2ccccc2)n1	> 100	44.5	92.5	> 100	–
COC(=O)CN(C)c1nc(NC2CCN(S(C)(=O)=O)CC2)ncc1[N+](=O)[O-]	> 100	> 100	59.6	> 100	–
COC(=O)CN(C)c1nc(NCc2ccccc2)ncc1[N+](=O)[O-]	79.4	> 100	61.1	85.9	–
CCOC(=O)CN(Cc1ccccc1)c1nc(Nc2cccc(OC)c2)ncc1[N+](=O)[O-]	> 100	27.6	47.2	> 100	–
O=c1[nH]cc(F)c(=O)[nH]1 [FLUOROURACIL]	–	–	–	30.4	–
COC(=O)CN(C)c1nc(Nc2cccc(OC)c2)ncc1[N+](=O)[O-]	31.9	73.4	58	93.7	–
CCOC(=O)CN(Cc1ccccc1)c1nc(NCc2cccc(OC)c2)ncc1[N+](=O)[O-]	> 100	33.6	80.7	57.4	–
CCOC(=O)CN(Cc1ccccc1)c1nc(NCCc2ccccc2)ncc1[N+](=O)[O-]	87.3	10.4	22.3	21	Activity (HepG2 [2]): 4.8%; Activity (HepG2 [3]): 25.46%; Activity (HepG2 [4]): 4.91%; Activity (HepG2 [5]): 29.86%; Activity (HepG2 [6]): 34.03%; Activity (HepG2 [7]): 30.91%; Activity (HepG2 [8]): 3.85%; solubility [9]: 3 µg/mL (≈ 6.89 µM); Activity (HepG2 [10]): 25.75%; Activity (HepG2 [11]): 28.28%; Ratio IC50 (HepG2 [12]): 3; Activity (HepG2 [13]): 28.08%; Activity (HepG2 [14]): 31.94%; Activity (HepG2 [15]): 36.85%; solubility [16]: 80.5 µg/mL (≈ 185 µM); Activity (HepG2 [17]): 31.26%; Activity (HepG2 [18]): Dose-dependent effect; Activity (HepG2 [19]): 30.83%; Activity (HepG2 [20]): 5.08%; Activity (HepG2 [21]): 27.02%
CCOC(=O)CNc1nc(NCc2ccccc2)ncc1[N+](=O)[O-]	74.4	> 100	22.3	52.4	–
CCOC(=O)CN(Cc1ccccc1)c1nc(Nc2ccccc2)ncc1[N+](=O)[O-]	> 100	44.4	> 100	> 100	–
CCOC(=O)CN(Cc1ccccc1)c1nc(NC2CCN(S(C)(=O)=O)CC2)ncc1[N+](=O)[O-]	> 100	57.1	75.8	> 100	–
CCOC(=O)CNc1nc(NC2CCN(S(C)(=O)=O)CC2)ncc1[N+](=O)[O-]	> 100	> 100	80.7	> 100	–
COC(=O)CN(C)c1nc(NCCc2ccccc2)ncc1[N+](=O)[O-]	37	86.7	44.8	32.5	–
COC(=O)CN(C)c1nc(Nc2ccc(Cl)cc2)ncc1[N+](=O)[O-]	23.5	49.8	21.2	60.7	–
CCOC(=O)CNc1nc(Nc2cccc(OC)c2)ncc1[N+](=O)[O-]	36.1	> 100	31.3	35.8	–
CCOC(=O)CN(Cc1ccccc1)c1nc(Nc2ccc(Cl)cc2)ncc1[N+](=O)[O-]	> 100	30.9	34.4	> 100	–
CCOC(=O)CNc1nc(Nc2ccc(OC)cc2)ncc1[N+](=O)[O-]	> 100	> 100	32.6	> 100	–
CCOC(=O)CN(Cc1ccccc1)c1nc(Nc2cc(OC)c(OC)c(OC)c2)ncc1[N+](=O)[O-]	> 100	37.8	40.4	> 100	–
CCOC(=O)CNc1nc(NCCc2ccccc2)ncc1[N+](=O)[O-]	48.2	71.1	21.9	> 100	–
CCOC(=O)CN(Cc1ccccc1)c1nc(NCc2ccccc2)ncc1[N+](=O)[O-]	> 100	20.9	82.4	> 100	–
CCOC(=O)CNc1nc(Nc2ccc(Cl)cc2)ncc1[N+](=O)[O-]	> 100	> 100	55.5	> 100	–
